This passage reports Activity and IC50 results from ChEMBL document CHEMBL4396941, “Design, synthesis and biological evaluation of benzamide derivatives as novel NTCP inhibitors that induce apoptosis in HepG2 cells” (Bioorg Med Chem Lett, 2019).

Structures are written as SMILES.

Test [1] deals with Hepatitis B virus. Description: Antiviral activity against hepatitis B virus infected in human HepG2.2.15 cells assessed as HBsAg secretion at 5 uM incubated for 9 days by ELISA (reference value: 8.41+/- 0.54 ng/ml). In kind it is functional. (In general: In an ELISA, binding on a coated surface is turned into a signal by an enzyme label.)
The subject of test [2] is Hepatitis B virus. Description: Antiviral activity against hepatitis B virus infected in human HepG2.2.15 cells assessed as reduction in HBeAg secretion at 5 uM incubated for 9 days by ELISA (reference value: 25.13 +/- 1.93 ng/ml). The class given is functional.
Test [3] relates to HepG2. Description: Antiproliferative activity against human HepG2 cells assessed as inhibition of cell growth incubated for 24 hrs by MTT assay. The class given is functional, cell-based. To be noted: HepG2, 24 h. The method in brief:
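HepG2 cells exposed to a range of concentrations for the stated times, then inhibition rate measured by MTT.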

The IC50 is the concentration that gives 50% inhibition. Turning to `COc1ccc(/C=N/NC(=O)CNC(=O)c2ccc(C)cc2)c(OCc2ccccc2Cl)c1`, the figures for the Activity in test [1] and in test [2] were 7.94 ng/mL and 23.53 ng/mL, respectively. In addition, the IC50 in test [3] was more than 50 µM.
`O=C(CNC(=O)c1cccnc1Cl)N/N=C/c1ccccc1OCc1cc2c(cc1Cl)OCO2`: the results for the Activity in test [1] and in test [2] were 8.39 ng/mL and 25.47 ng/mL, respectively. In test [3], the IC50 was more than 50 µM.
Taken in the same sequence, the figures for `Cc1ccc(C(=O)NCC(=O)N/N=C/c2ccccc2OCc2ccccc2Cl)cc1` were 3.95 ng/mL, 15.01 ng/mL and 13.4 µM.
Taken in the same sequence, the figures for `O=C(CNC(=O)c1ccc(F)cc1)N/N=C/c1ccccc1OCc1cc2c(cc1Cl)OCO2` were 3.98 ng/mL, 11.84 ng/mL and 17.1 µM.
The matching figures for `O=C(CNC(=O)c1ccc(-c2ccccc2)cc1)N/N=C/c1ccccc1OCc1ccccc1Cl`: 8.31 ng/mL, 24.88 ng/mL and more than 50 µM.
`C[C@H](NC(=O)COc1ccc(S(=O)(=O)N[C@H](C)c2ccccc2)cc1)c1ccccc1`: in test [3], the IC50 amounted to 35.7 µM.
Turning to `Cc1ccc(C(=O)NCC(=O)N/N=C/c2cccc(OCc3ccccc3Cl)c2)cc1`, the Activity in test [1] was determined as 5.74 ng/mL; in test [2], 18.09 ng/mL. Also, the IC50 in test [3] was 47.5 µM.
Taken in the same sequence, the figures for `Cc1ccc(C(=O)NCC(=O)N/N=C/c2ccccc2OCc2ccc(C#N)cc2)cc1` were 8.25 ng/mL, 25.25 ng/mL and more than 50 µM.
Take `CCN(CC)c1ccc(/C=N/NC(=O)CNC(=O)c2ccc(C)cc2)c(OCc2ccccc2Cl)c1`: the values for the Activity in test [1] and in test [2] were 8.37 ng/mL and 24.55 ng/mL, respectively. For the same compound, the IC50 in test [3] is more than 50 µM.
The matching figures for `O=C(CNC(=O)c1ccc(F)cc1)N/N=C/c1ccccc1OCc1ccccc1Cl`: 5.03 ng/mL, 14.53 ng/mL and 24.9 µM.
The matching figures for `COc1ccc(/C=N/NC(=O)CNC(=O)c2ccc(F)cc2)c(OCc2ccccc2Cl)c1`: 4.23 ng/mL, 13.07 ng/mL and 15.7 µM.
For `O=C(COc1ccc(Cl)cc1)NCc1ccc(CNC(=O)COc2ccc(Cl)cc2)cc1`, the IC50 in test [3] was found to be 26.4 µM.
For `Cc1ccc(C(=O)NCC(=O)N/N=C/c2ccc(OCc3cc4c(cc3Cl)OCO4)cc2)cc1`, the Activity in test [1] was determined as 3.91 ng/mL; in test [2] it was 11.47 ng/mL. The IC50 in test [3] stood at 14.9 µM.
Turning to `C[C@]1(C(=O)NCCOc2ccc(C3CCCCC3)cc2)CO[C@@H](c2ccccc2)OC1`, the IC50 in test [3] is 32.9 µM.
`O=C(CNC(=O)c1cccnc1)N/N=C/c1ccc(OCc2cc3c(cc2Cl)OCO3)cc1`: the Activity in test [1] stood at 3.71 ng/mL; in test [2], 11.45 ng/mL. Besides, the IC50 in test [3] is 10.1 µM.
With `C[C@H](Cn1cnc2c(N)ncnc21)OCP(=O)(O)O` [TENOFOVIR ANHYDROUS], the Activity in test [1] is 1.72 ng/mL; in test [2], 5.6 ng/mL.
For `Cc1cccc(CSCCNC(=O)CN(c2cccc(C(F)(F)F)c2)S(C)(=O)=O)c1`, in test [3], the IC50 amounted to 23.4 µM.
Consider `O=C(CNC(=O)c1ccc(-c2ccccc2)cc1)N/N=C/c1ccccc1OCc1cc2c(cc1Cl)OCO2`, for which the Activity in test [1] is 7.72 ng/mL; in test [2] it was 24.07 ng/mL. Also, in test [3], the IC50 is more than 50 µM.
With `Cc1ccccc1OCC(=O)N/N=C/c1cccc(OCc2ccccc2)c1`, the IC50 in test [3] was 18.6 µM.
Same read-out and setting: in the case of `Cc1cc(C)cc(OCC(=O)NCCNC(=O)COc2cc(C)cc(C)c2)c1` it was 53.2 µM.
Same read-out and setting: in the case of `Cc1sc(NC(=O)CCn2cnc3ccccc3c2=O)nc1-c1ccc(Cl)cc1` it was 25.4 µM; in that of `O=C1CC(c2ccccc2)CC(=O)C1=CNCCN1CCN(C(=O)Cc2ccccc2)CC1` (centres undefined), 70.2 µM.
